Active and inactive are the calls of the source. The rule behind the calls is not given here.
Columns and labels:
Leishmania donovani [1] = assay: Inhibition of Leishmania donovani cytochrome c oxidase
Leishmania donovani [2] = assay: Growth inhibition of Leishmania donovani MHOM/SD/00/1S-2D promastigotes assessed as inhibition of MTT reduction after 14 hrs; format: functional, organism-based
Method in brief: (§1)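 Late-exponential promastigotes at 2 × 10⁶ cells/ml in RPMI-10% HIFCS with drug, 14 h at 25°C. Washed at 4°C in Hanks-10 mM glucose, then given 0.5 mg/ml MTT for 2 h. Formazan dissolved in 10% SDS and read at 595 nm. Triplicates, at least two experiments; EC50 by Litchfield-Wilcoxon.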

Leishmania donovani [3] = assay: Growth inhibition of Leishmania donovani MHOM/SD/00/1S-2D promastigotes at 40 uM assessed as inhibition of MTT reduction after 14 hrs; format: functional, organism-based; method in brief: as §1
Leishmania donovani [4] = assay: Effect on plasma membrane integrity in Leishmania donovani MHOM/SD/00/1S-2D promastigotes assessed as SYTOX green fluorescence at 40 uM after 14 hrs; format: functional
Method in brief: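 Cells at 2 × 10⁶/ml in RPMI-10% HIFCS given increasing drug concentrations, 14 h at 25°C. Washed twice in Hanks-glucose and stained with 1 μM SYTOX green for 5 min in the dark. Fluorescence read at ex 485/em 520 nm and expressed as % of maximal signal after 0.1% Triton X-100.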

Leishmania donovani [5] = assay: Decrease in intracellular ATP level in Leishmania donovani 3-Luc promastigotes assessed as decrease in luminescence relative to control; format: functional, organism-based
Leishmania donovani [6] = assay: Effect on mitochondrial membrane potential in Leishmania donovani MHOM/SD/00/1S-2D promastigotes by measuring the decrease in rhodamine 123 accumulation after 14 hrs; format: functional, organism-based
Method in brief: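 After 14 h of drug exposure at 25°C, parasites washed twice at 4°C in Hanks-glucose and loaded with rhodamine 123 (0.3 μg/ml, 5 min, 37°C). Washed again, resuspended at 2 × 10⁶ cells/ml and read by flow cytometry (ex 488/em 525 nm; 20,000 events). Geometric mean fluorescence recorded; 10 mM KCN-poisoned cells served as depolarized control.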

Leishmania donovani [7] = assay: Effect on mitochondrial function in Leishmania donovani MHOM/SD/00/1S-2D promastigotes assessed as decrease in oxygen consumption at 10 uM after 14 hrs relative to control; format: functional; set-up: scale not given: the % may be the effect or the level left
Method in brief: (§2)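 Promastigotes incubated 14 h at 25°C with drug in RPMI-10% HIFCS at 2 × 10⁶ cells/ml. They were then washed and resuspended in respiration buffer at 10⁸ cells/ml with 5 mM succinate and 1 mg/ml BSA. Clark-electrode O₂ uptake at 25°C, given as nmol O₂/min/10⁸ cells and as % of untreated.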

Leishmania donovani [8] = assay: Effect on mitochondrial function in Leishmania donovani MHOM/SD/00/1S-2D promastigotes assessed as decrease in oxygen consumption at 20 uM after 14 hrs relative to control; format: functional; set-up: scale not given: the % may be the effect or the level left; method in brief: as §2
Leishmania donovani [9] = assay: Effect on mitochondrial function in Leishmania donovani MHOM/SD/00/1S-2D promastigotes assessed as decrease in oxygen consumption at 40 uM after 14 hrs relative to control; format: functional; set-up: scale not given: the % may be the effect or the level left; method in brief: as §2
Leishmania donovani [10] = assay: Effect on oxygen consumption rate in digitonin-permeabilized Leishmania donovani MHOM/SD/00/1S-2D promastigotes assessed as decrease in state 3 respiration at 25 uM after 14 hrs; format: functional; set-up: scale not given: the % may be the effect or the level left
Leishmania donovani [11] = assay: Inhibition of TMPD-ascorbate-dependent oxygen consumption in digitonin-permeabilized Leishmania donovani MHOM/SD/00/1S-2D promastigotes at 25 uM after 14 hrs; format: functional, organism-based
Leishmania donovani [12] = assay: Inhibition of Leishmania donovani cytochrome c reductase at 40 uM
Method in brief: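 Same L. donovani mitochondrial fraction (200 μg/ml protein, 0.02% TX-100, 75 mM sodium phosphate pH 7.4), with CcO first blocked by 10 mM KCN and oxidized cytochrome c as acceptor. Reaction started with 5 mM succinate; A550 change monitored. Controls lacked succinate or contained 2 μM antimycin A. HePC tested at 40 μM.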

Leishmania donovani [13] = assay: Effect on apoptosis induction in Leishmania donovani MHOM/SD/00/1S-2D promastigotes assessed as accumulation in sub-G1 phase at 20 uM after 24 hrs by propidium iodide staining

CCCCCCCCCCCCCCCCOP(=O)([O-])OCC[N+](C)(C)C [MILTEFOSINE]
Activity (Leishmania donovani [1]): Dose-dependent effect
EC50 (Leishmania donovani [2]): 10.2 µM
Activity (Leishmania donovani [3]): Active
Activity (Leishmania donovani [4]): 10%
Activity (Leishmania donovani [5]): Active
Activity (Leishmania donovani [6]): Dose-dependent effect
Activity (Leishmania donovani [7]): 95.4%
Activity (Leishmania donovani [8]): 75%
Activity (Leishmania donovani [9]): 44.4%
Activity (Leishmania donovani [10]): 40%
Activity (Leishmania donovani [11]): Active
inhibition (Leishmania donovani [12]): 5%
Activity (Leishmania donovani [13]): 38%

— ChEMBL document CHEMBL1147113, “Miltefosine (hexadecylphosphocholine) inhibits cytochrome c oxidase in Leishmania donovani promastigotes” (Antimicrob Agents Chemother, 2007)
